The target in this test is Human immunodeficiency virus type 1 protease (Human immunodeficiency virus 1, UniProt Q72874). The test can be described thus: Inhibition of HIV protease, measured by assaying the cleavage of a fluorescent peptide substrate using HPLC. In a few lines:
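HIV-1 protease activity followed as cleavage of a fluorescent peptide substrate, with products resolved and quantified by HPLC; Ki values reported.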

`CCC(N=O)c1cccc(CN2C(=O)N(Cc3cccc(C(CC)N=O)c3)[C@H](Cc3ccccc3)[C@H](O)[C@@H](O)[C@H]2Cc2ccccc2)c1` (stereo partly drawn) [(4R,5S,6S,7R)-4,7-dibenzyl-5,6-dihydroxy-1,3-bis({3-[1-(hydroxyimino)propyl]phenyl}methyl)-1,3-diazepan-2-one] displayed a Ki of 0.031 nM.
`CCCC(N=O)c1cccc(CN2C(=O)N(Cc3cccc(C(CCC)N=O)c3)[C@H](Cc3ccccc3)[C@H](O)[C@@H](O)[C@H]2Cc2ccccc2)c1` (some centres not stated) displayed a Ki of 0.031 nM.

As usually defined, the Ki is the equilibrium dissociation constant of an inhibitor or competing ligand from its target.

These data come from BindingDB's records for doi:10.1021/jm9704199 (Dupont Pharmaceuticals, 1998).
